Assay results reported in ChEMBL document CHEMBL4665741, “Synthesis and biological evaluation of thiazole derivatives on basic defects underlying cystic fibrosis” (Bioorg Med Chem Lett, 2020).
The source made the active and inactive calls. No cut-off for these calls is given here.

Columns and labels:
Type in all cases: cell-based
[1] = system: Cystic fibrosis transmembrane conductance regulator (Homo sapiens), P13569 [F508del]; experiment: Corrector activity at CFTR F508del mutant (unknown origin) expressed in forskolin/VX-770-stimulated human CFBE41o- cells co-expressing HS-YFP assessed as increase in iodide influx measuring HS-YFP quenching at 2 to 10 uM incubated for 24 hrs by fluorescent method; conditions: dose microM 2-10, time 24.0 hrs
How it was run: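 CFBE41o- bronchial epithelial cells stably expressing F508del-CFTR and halide-sensitive YFP, incubated 24 h with compound at 2 and 10 μM, vehicle (DMSO), or VX-809 (1 μM) as positive control. F508del-CFTR activity at the plasma membrane was then read as the rate of HS-YFP quenching caused by iodide influx.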

[2] = system: Cystic fibrosis transmembrane conductance regulator (Homo sapiens), P13569 [F508del]; experiment: Potentiation of CFTR F508 deletion mutant (unknown origin) expressed in CFBE41o- cells coexpressing HS-YFP assessed as increase in halide influx measuring HS-YFP quenching measured after acute treatment at 1 uM after 24 hrs in presence of forskolin and CFTR inhibitor-172 by fluorescent method
[3] = system: Cystic fibrosis transmembrane conductance regulator (Homo sapiens), P13569 [F508del]; experiment: Potentiation of CFTR F508 deletion mutant (unknown origin) expressed in CFBE41o- cells coexpressing HS-YFP assessed as increase in halide influx measuring HS-YFP quenching measured after acute treatment at 10 uM after 24 hrs in presence of forskolin and CFTR inhibitor-172 by fluorescent method
[4] = system: Cystic fibrosis transmembrane conductance regulator (Homo sapiens), P13569 [F508del]; experiment: Potentiation of CFTR F508del mutant (unknown origin) expressed in human CFBE41o- cells co-expressing HS-YFP assessed as increase in halide influx measuring HS-YFP quenching measured after acute treatment at 2 to 20 uM for 20 mins in presence of forskolin by fluorescent method; conditions: filed as opener, dose microM 2-20, time 20.0 min
How it was run: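 CFBE41o- cells stably co-expressing F508del-CFTR and HS-YFP were held 24 h at 32°C to rescue mutant trafficking. Cells were then acutely treated with compound (2 and 20 μM) plus forskolin (20 μM). Controls were forskolin alone and forskolin plus VX-770 (1 μM). Halide influx was read as the HS-YFP quenching rate.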

[5] = system: Cystic fibrosis transmembrane conductance regulator (Homo sapiens), P13569 [F508del]; experiment: Potentiation of CFTR F508 deletion mutant (unknown origin) expressed in CFBE41o- cells coexpressing HS-YFP assessed as increase in halide influx measuring HS-YFP quenching measured after acute treatment at 0.08 to 50 uM after 24 hrs in presence of forskolin by fluorescent method; conditions: filed as opener, dose microM 0.08-50, time 24.0 hrs
How it was run: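 Concentration-response on CFBE41o- cells co-expressing F508del-CFTR and HS-YFP, pre-incubated 24 h at 32°C to rescue maturation. Compound was added acutely over 80 nM–50 μM with forskolin. Controls were forskolin alone and VX-770 (1 μM). Activity was measured by HS-YFP quenching from halide influx.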

[6] = target: Cystic fibrosis transmembrane conductance regulator (Homo sapiens, UniProt P13569, F508DEL); experiment: (§1) Potentiation of CFTR F508 deletion mutant (unknown origin) expressed in CFBE41o- cells coexpressing HS-YFP assessed as increase in iodide influx measuring HS-YFP quenching incubated for 20 mins in presence of forskolin by fluorescent method
[7] = system: Cystic fibrosis transmembrane conductance regulator (Homo sapiens), P13569 [F508del]; experiment: as §1; conditions: filed as opener

Chain of Cystic fibrosis transmembrane conductance regulator (Homo sapiens), P13569 [F508del] (P13569 as listed by the source): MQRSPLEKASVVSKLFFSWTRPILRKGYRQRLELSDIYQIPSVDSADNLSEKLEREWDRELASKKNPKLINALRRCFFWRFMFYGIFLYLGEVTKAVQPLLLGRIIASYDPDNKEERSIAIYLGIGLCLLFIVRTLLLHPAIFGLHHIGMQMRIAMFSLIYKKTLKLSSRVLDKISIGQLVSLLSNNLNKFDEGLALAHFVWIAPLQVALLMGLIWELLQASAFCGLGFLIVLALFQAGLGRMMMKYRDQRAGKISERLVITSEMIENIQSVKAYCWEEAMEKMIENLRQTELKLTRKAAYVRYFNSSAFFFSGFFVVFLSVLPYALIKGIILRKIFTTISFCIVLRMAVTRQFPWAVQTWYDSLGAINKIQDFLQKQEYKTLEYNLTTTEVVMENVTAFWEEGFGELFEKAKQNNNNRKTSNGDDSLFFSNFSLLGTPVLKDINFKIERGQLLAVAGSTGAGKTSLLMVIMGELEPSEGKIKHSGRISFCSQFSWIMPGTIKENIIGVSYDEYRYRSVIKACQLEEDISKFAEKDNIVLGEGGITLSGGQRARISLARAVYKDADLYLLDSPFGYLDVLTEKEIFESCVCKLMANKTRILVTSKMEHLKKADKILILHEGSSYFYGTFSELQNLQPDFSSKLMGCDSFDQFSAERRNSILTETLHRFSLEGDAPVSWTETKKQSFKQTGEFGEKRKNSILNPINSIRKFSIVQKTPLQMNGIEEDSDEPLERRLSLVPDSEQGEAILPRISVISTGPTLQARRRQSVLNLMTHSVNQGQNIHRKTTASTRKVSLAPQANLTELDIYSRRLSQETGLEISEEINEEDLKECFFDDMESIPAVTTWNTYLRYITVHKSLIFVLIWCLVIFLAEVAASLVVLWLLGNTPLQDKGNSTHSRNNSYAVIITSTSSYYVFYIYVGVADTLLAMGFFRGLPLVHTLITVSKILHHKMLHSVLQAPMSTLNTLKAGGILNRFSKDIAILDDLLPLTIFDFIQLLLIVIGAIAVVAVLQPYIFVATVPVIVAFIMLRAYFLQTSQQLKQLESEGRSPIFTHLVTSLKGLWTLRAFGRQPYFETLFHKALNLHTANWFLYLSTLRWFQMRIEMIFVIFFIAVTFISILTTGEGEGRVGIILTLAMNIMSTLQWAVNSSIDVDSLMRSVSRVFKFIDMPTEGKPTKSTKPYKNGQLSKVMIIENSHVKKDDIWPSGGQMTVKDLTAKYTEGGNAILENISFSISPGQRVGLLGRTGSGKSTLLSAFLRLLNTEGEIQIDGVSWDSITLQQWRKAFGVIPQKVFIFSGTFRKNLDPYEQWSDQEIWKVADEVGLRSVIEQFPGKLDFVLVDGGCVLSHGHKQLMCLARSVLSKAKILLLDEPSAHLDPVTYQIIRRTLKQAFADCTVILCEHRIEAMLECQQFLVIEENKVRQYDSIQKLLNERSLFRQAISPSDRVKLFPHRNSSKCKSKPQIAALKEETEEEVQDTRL
Chain of Cystic fibrosis transmembrane conductance regulator (P13569 as listed by the source): as above

Row | SMILES | Activity [1] | also measured
1 | CCN(C(=O)c1ccccc1)c1nc(CC(=O)O)cs1 | inactive | –
2 | CCOC(=O)Cc1csc(N(CC)C(=O)c2cc(OC)c(OC)c(OC)c2)n1 | inactive | –
3 | CCOC(=O)Cc1csc(NC(=O)c2ccc(Cl)cc2)n1 | inactive | –
4 | CCN(C(=O)c1ccc(I)cc1)c1nc(CC(=O)O)cs1 | inactive | –
5 | CCOC(=O)Cc1csc(N(CC)C(=O)c2ccccc2)n1 | inactive | –
6 | CCN(C(=O)c1ccc(Cl)cc1)c1nc(CC(=O)O)cs1 | inactive | –
7 | COc1cc(C(=O)Nc2nc(CC(=O)O)cs2)cc(OC)c1OC | inactive | –
8 | CCN(C(=O)c1cc(OC)c(OC)c(OC)c1)c1nc(CC(=O)O)cs1 | inactive | –
9 | CC(C)(C)c1cc(C(C)(C)C)c(NC(=O)c2c[nH]c3ccccc3c2=O)cc1O | – | Activity [2]: inactive
10 | O=C(O)Cc1csc(NC(=O)c2ccc(I)cc2)n1 | inactive | –
11 | O=C(O)Cc1csc(NC(=O)c2ccccc2)n1 | inactive | –
12 | CCOC(=O)Cc1csc(NC(=O)c2ccccc2)n1 | inactive | –
13 | O=C(O)Cc1csc(NC(=O)c2ccc(Cl)cc2)n1 | inactive | –
14 | CCOC(=O)Cc1csc(N(CC)C(=O)c2ccc(I)cc2)n1 | inactive | Activity [3]: inactive; Activity [4]: Active; Activity [5]: Active; EC50 [6]: 3.2 µM; Emax [7]: 1.9
15 | CCOC(=O)Cc1csc(NC(=O)c2cc(OC)c(OC)c(OC)c2)n1 | inactive | –
16 | CCOC(=O)Cc1csc(N(CC)C(=O)c2ccc(Cl)cc2)n1 | inactive | Activity [3]: inactive; Activity [4]: Active; Activity [5]: Active; EC50 [6]: 1.8 µM; Emax [7]: 1.8
17 | CCOC(=O)Cc1csc(NC(=O)c2ccc(I)cc2)n1 | inactive | –
